Measurements reported in article PMC3698760 (Journal of the American Heart Association: Cardiovascular …, 2013).

What was measured:
[1] = target: T1, ABCA1 (Homo sapiens, UniProt O95477); assay: Cholesterol efflux in COS-7 cells transiently transfected with human ABCA1 cDNA; type: cell-based; settings: 20 μg/mL, 4 hours, n=6 to 7
In short: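 COS‑7 cells were kept in DMEM with 10% FBS and antibiotics and seeded at 80–90% confluence. They were transfected by lipofection with human ABCA1 cDNA in pcDNA3.1 (with ABCG1 in pEdsRed‑N1), or with mock vector. Cells were then ³H‑cholesterol labelled, and efflux was measured in serum‑free medium with 0.2% BSA.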

[2] = tested on: monocyte chemoattractant protein‐1 (MCP‐1); assay: Plasma MCP-1 by ELISA; type: in vivo; settings: high dose (50 mg/kg), 16 weeks, apoE−/− mice
In short: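 Overnight-fasted plasma collected from high-fat-fed apoE−/− mice after 16 weeks of i.p. dosing 3 times weekly (10 or 50 mg/kg per day, or scrambled peptide). High-sensitivity CRP and MCP-1 were quantified with commercial ELISA kits.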

[3] = target: T1, ABCA1; assay: Cholesterol efflux in CHO-ldlA7 cells transfected with human ABCA1 cDNA; type: cell-based; settings: 20 μg/mL, 4 hours, n=6
In short: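 CHO-ldlA7 cells seeded at 80–90% confluence were transiently transfected (Lipofectamine 2000) with human ABCA1 cDNA in pcDNA3.1 or with empty vector (mock). Cells were labelled with ³H-cholesterol in serum-free medium with 0.2% BSA. Efflux over 4 h was measured with or without 20 μg/mL human apoA-I or test peptide; n=6.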

[4] = tested on: apoE‐deficient mice; assay: Plasma lipid profiles by enzymatic assay, 16-week treatment; type: in vivo; settings: 16 weeks; for HDL Cholesterol / Total Cholesterol / Triglyceride: 3 times a week, high-fat-fed apoE-deficient mice, mean±SD
In short: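 Overnight-fasting plasma taken after 16 weeks from 19 of 23 high-fat-fed apoE−/− mice. Dosing was i.p. 3 times weekly with scrambled peptide or test peptide at 10 or 50 mg/kg per day. Total cholesterol, triglyceride and HDL cholesterol were measured by enzymatic assay; mean±SD.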

[5] = tested on: human erythrocytes; assay: Hemolysis assay; type: cell-based; settings: 1% human erythrocytes in PBS, 10 minutes at 37°C; up to 1.0 mg/mL; OD 540 nm
In short: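 Erythrocytes from EDTA blood of 4 human donors, washed 3 times in PBS to remove plasma and buffy coat. A 1% suspension in PBS was incubated with or without test peptide for 10 min at 37°C. Hemoglobin in the supernatant was read at 540 nm and expressed as percentage of Triton X-100 lysis; mean±SD.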

[6] = high-dose 50 mg/kg per day i.p., n=7
[7] = low-dose 10 mg/kg per day i.p., n=5

T1 sequence (O95477 whole entry): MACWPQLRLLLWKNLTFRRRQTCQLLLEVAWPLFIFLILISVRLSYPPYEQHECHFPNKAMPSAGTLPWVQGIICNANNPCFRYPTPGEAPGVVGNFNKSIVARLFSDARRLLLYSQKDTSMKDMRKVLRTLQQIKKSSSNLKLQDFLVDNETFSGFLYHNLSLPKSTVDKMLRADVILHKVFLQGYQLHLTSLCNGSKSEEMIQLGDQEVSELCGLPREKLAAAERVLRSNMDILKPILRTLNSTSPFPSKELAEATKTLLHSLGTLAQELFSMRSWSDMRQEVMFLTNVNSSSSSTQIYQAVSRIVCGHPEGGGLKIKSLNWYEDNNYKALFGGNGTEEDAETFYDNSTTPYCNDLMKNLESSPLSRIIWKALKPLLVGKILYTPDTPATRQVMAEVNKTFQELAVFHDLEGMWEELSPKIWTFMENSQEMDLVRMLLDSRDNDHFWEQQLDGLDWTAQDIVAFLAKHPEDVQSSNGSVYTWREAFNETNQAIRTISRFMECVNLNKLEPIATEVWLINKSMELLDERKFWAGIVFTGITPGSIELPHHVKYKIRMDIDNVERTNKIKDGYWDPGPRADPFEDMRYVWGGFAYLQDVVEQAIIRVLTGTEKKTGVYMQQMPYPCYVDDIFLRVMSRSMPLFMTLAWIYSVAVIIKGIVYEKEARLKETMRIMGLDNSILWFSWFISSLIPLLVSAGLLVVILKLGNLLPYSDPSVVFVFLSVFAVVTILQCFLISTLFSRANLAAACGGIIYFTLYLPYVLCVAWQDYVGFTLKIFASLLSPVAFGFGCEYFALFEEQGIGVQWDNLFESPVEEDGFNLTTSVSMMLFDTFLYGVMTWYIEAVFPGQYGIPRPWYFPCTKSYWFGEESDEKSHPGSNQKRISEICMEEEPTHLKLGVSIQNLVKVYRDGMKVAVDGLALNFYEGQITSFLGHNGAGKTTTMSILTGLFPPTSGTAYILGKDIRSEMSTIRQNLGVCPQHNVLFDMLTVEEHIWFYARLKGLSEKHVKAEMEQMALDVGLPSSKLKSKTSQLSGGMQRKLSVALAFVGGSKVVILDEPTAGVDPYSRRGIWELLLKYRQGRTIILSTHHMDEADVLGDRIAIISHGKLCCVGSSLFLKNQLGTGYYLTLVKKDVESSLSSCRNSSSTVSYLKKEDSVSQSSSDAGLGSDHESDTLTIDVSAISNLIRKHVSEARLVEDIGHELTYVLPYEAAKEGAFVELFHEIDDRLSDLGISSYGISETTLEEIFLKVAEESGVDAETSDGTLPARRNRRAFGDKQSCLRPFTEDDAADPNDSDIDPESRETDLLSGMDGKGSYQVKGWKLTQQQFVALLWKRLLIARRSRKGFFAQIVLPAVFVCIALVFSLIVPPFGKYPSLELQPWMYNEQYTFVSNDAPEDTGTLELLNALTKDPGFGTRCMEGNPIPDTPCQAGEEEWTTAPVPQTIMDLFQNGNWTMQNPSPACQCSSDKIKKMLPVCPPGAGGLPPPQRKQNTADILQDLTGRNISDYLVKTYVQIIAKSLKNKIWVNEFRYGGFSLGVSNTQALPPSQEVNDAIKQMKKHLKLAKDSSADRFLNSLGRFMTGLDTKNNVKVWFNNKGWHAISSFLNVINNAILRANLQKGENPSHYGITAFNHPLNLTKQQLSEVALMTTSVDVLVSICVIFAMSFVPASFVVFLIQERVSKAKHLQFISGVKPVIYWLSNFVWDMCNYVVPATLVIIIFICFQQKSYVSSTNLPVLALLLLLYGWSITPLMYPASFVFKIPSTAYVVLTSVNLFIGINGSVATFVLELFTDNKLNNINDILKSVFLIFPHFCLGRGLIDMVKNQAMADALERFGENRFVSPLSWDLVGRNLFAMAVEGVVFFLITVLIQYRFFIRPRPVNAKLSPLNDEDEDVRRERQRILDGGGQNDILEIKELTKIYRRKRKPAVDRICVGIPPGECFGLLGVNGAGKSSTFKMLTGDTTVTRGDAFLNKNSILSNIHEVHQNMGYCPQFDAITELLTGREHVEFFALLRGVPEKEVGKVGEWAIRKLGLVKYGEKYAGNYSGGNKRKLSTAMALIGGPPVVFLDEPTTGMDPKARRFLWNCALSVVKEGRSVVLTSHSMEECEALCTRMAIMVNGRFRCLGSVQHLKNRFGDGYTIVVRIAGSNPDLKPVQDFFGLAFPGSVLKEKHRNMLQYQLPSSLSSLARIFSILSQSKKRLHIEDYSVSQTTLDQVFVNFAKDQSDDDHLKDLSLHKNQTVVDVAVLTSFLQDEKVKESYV

H-ALEHLFTLYEKALKALEDLLKKLL-OH [FAMP5]
cholesterol efflux after transient transfection with ABCA1 cDNA vs mock [1]: significantly upregulated | plasma MCP‐1 levels [2]: significantly reduced | cholesterol efflux after transient transfection with ABCA1 cDNA vs mock [3]: significantly upregulated | HDL Cholesterol [4, 6]: 12.6 ± 3.7 mg/dL | Total Cholesterol [4, 6]: 1439.5 ± 271.5 mg/dL | Triglyceride [4, 6]: 102.7 ± 18.3 mg/dL | effect on plasma total cholesterol, triglyceride, and HDL cholesterol levels ([4]; low and high doses, enzymatic assay): no significant effects | HDL Cholesterol [4, 7]: 16.6 ± 4.8 mg/dL | Total Cholesterol [4, 7]: 1532.8 ± 589.6 mg/dL | Triglyceride [4, 7]: 120.0 ± 41.6 mg/dL | red cell hemolysis (percentage of the Triton X‐100 lysis) [5]: only limited effects
